ChEMBL document CHEMBL1649117, “GRL-02031, a novel nonpeptidic protease inhibitor (PI) containing a stereochemically defined fused cyclopentanyltetrahydrofuran potent against multi-PI-resistant human immunodeficiency virus type 1 in vitro” (Antimicrob Agents Chemother, 2009)

What was measured:
[1] = tested on: Human immunodeficiency virus 1; experiment: Ratio of EC50 for HIV1 NL4-3 harboring L10F/L33F/M46I/I47V/Q58E/V82I/I84V/I85V amino acid substitution in protease encoding region to EC50 for HIV1 NL4-3; format: functional
In short: (§1)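 MT-4 cells (10^5/ml) infected with 100 TCID50s of PI-selected HIV-1NL4-3 variants or the parental strain, with or without serial drug concentrations, at 37°C. Day 7 supernatant p24 Gag measured by chemiluminescent enzyme immunoassay. […] Triplicate. Ratio is variant EC50 over wild-type EC50.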

[2] = tested on: Human immunodeficiency virus 1; experiment: Ratio of EC50 for HIV1 JSL harboring L10I/L24I/L33F/E35D/M36I/N37S/M46L/I54V/R57K/I62V/L63P/A71V/G73S/82A in protease encoding region to EC50 for HIV1 ERS104pre; format: functional
[3] = tested on: Human immunodeficiency virus 1; experiment: Ratio of EC50 for HIV1 NL4-3 harboring L10F/V32I/M46I/I54M//A71V/I84V amino acid substitution in protease encoding region to EC50 for HIV1 NL4-3; format: functional; in short: as §1
[4] = tested on: Human immunodeficiency virus 1; experiment: Ratio of EC50 for HIV1 A harboring L10I/I15V/E35D/N37E/K45R/I54V/L63P/A71V/V82T/L90M/I93L/C95F in protease encoding region to EC50 for HIV1 ERS104pre; format: functional
[5] = tested on: Human immunodeficiency virus 1; experiment: Antiviral activity against HIV1 NL4-3 harboring L10F/L24I/M46I/L63P/A71V/G73S/V82T amino acid substitution in protease encoding region infected in human MT4 cells assessed as inhibition of p24 Gag protein production selected at 5 uM of indinavir by ELISA; format: functional, organism-based; conditions: Human immunodeficiency virus 1, NL4-3, MT4
In short: (§2)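 HIV-1NL4-3 (500 TCID50s) was passaged in MT-4 cells, starting at 0.01–0.03 µM PI and raising the drug generally two- to threefold as virus propagated. Cell-free passage used day-7 supernatants. Variants were then tested in MT-4 cells (10^5/ml) with 100 TCID50s, with or without drug, at 37°C. Day-7 p24 Gag was read by chemiluminescent immunoassay; EC50 vs drug-free control; triplicate.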

[6] = tested on: Human immunodeficiency virus 1; experiment: Antiviral activity against HIV1 NL4-3 harboring L10F/D30N/K45I/A71V/T74S amino acid substitution in protease encoding region infected in human MT4 cells assessed as inhibition of p24 Gag protein production selected at 5 uM of nelfinavir by ELISA; format: functional, organism-based; conditions: Human immunodeficiency virus 1, NL4-3, MT4; in short: as §2
[7] = tested on: Human immunodeficiency virus 1; experiment: Ratio of EC50 for HIV1 MM harboring L10I/K43T/M46L/I54V/L63P/A71V/V82A/L90M/Q92K in protease encoding region infected to EC50 for HIV1 ERS104pre; format: functional
[8] = tested on: Human immunodeficiency virus 1; experiment: Antiviral activity against HIV1 JSL harboring L10I/L24I/L33F/E35D/M36I/N37S/M46L/I54V/R57K/I62V/L63P/A71V/G73S/82A in protease encoding region infected in human PHA-PBC assessed as inhibition of p24 Gag protein production by ELISA; format: functional, organism-based; conditions: Human immunodeficiency virus 1, JSL
In short: (§3)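 Phytohemagglutinin-stimulated PBMs (10^6/ml) infected with 50 TCID50s of each primary isolate, cultured with or without drug in 10-fold serial dilutions. On day 7, supernatant p24 Gag was measured by automated chemiluminescent enzyme immunoassay. […] Triplicate.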

[9] = tested on: Human immunodeficiency virus 1; experiment: Antiviral activity against HIV1 NL4-3 harboring L10F/V32I/M46I/I54M//A71V/I84V amino acid substitution in protease encoding region infected in human MT4 cells assessed as inhibition of p24 Gag protein production selected at 5 uM of amprenavir by ELISA; format: functional, organism-based; conditions: Human immunodeficiency virus 1, NL4-3, MT4
In short: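 Cell-free passage used day-7 supernatants. Variants were then tested in MT-4 cells (10^5/ml) with 100 TCID50s, with or without drug, at 37°C. Day-7 p24 Gag was read by chemiluminescent immunoassay; EC50 vs drug-free control; triplicate.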

[10] = tested on: Human immunodeficiency virus 1; experiment: Antiviral activity against HIV1 MOKW infected in human PHA-PBC assessed as inhibition of p24 Gag protein production by ELISA; format: functional, organism-based; conditions: Human immunodeficiency virus 1, MOKW; in short: as §3
[11] = tested on: Human immunodeficiency virus 1; experiment: Ratio of EC50 for HIV1 C harboring L10I/I15V/K20R/L24I/M36I/M46L/I54V/I62V/L63P/K70Q/V82A/L89M in protease encoding region to EC50 for HIV1 ERS104pre; format: functional
[12] = tested on: Human immunodeficiency virus 1; experiment: Ratio of EC50 for HIV1 TM harboring L10I/K14R/R41K/M46L/I54V/L63P/A71V/V82A/L90M/I93L in protease encoding region to EC50 for HIV1 ERS104pre; format: functional
In short: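 PHA-stimulated PBMs (10^6/ml) infected with 50 TCID50s of primary HIV-1 isolate and cultured with 10-fold serial drug dilutions. Day 7 supernatant p24 Gag measured by chemiluminescent enzyme immunoassay. […] Triplicate. Ratio is resistant isolate EC50 over reference isolate EC50.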

[13] = tested on: Human immunodeficiency virus 1; experiment: Ratio of EC50 for HIV1 NL4-3 harboring L23I/K43I/M46I/I50L/G51A/A71V amino acid substitution in protease encoding region to EC50 for HIV1 NL4-3; format: functional; in short: as §1
[14] = tested on: Human immunodeficiency virus 1; experiment: Antiviral activity against HIV1 A harboring L10I/I15V/E35D/N37E/K45R/I54V/L63P/A71V/V82T/L90M/I93L/C95F in protease encoding region infected in human PHA-PBC assessed as inhibition of p24 Gag protein production by ELISA; format: functional, organism-based; conditions: Human immunodeficiency virus 1, A
In short: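 Phytohemagglutinin-stimulated PBMs (10^6/ml) infected with 50 TCID50s of each primary isolate, cultured with or without drug in 10-fold serial dilutions. On day 7, supernatant p24 Gag was measured by automated chemiluminescent enzyme immunoassay. Triplicate.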

[15] = tested on: Human immunodeficiency virus; experiment: Antiviral activity against HIV1 LAI infected in human MT2 cells after 7 days by MTT assay; format: functional, organism-based; conditions: Human immunodeficiency virus 1, LAI, MT2, 168 h
[16] = tested on: Human immunodeficiency virus 1; experiment: Antiviral activity against HIV1 subtype C 97ZA003 infected in human PHA-PBM cells after 7 days by MTT assay; format: functional, organism-based; conditions: Human immunodeficiency virus 1, subtype C 97ZA003, PBMC, 168 h
[17] = tested on: Human immunodeficiency virus 1; experiment: Ratio of EC50 for HIV1 NL4-3 harboring I84V/I85V mutation in protease encoding region infected in human […] cells to EC50 for HIV1 NL4-3 infected in human MT4 cells; format: functional
[18] = tested on: Human immunodeficiency virus 1; experiment: Ratio of EC50 for HIV1 NL4-3 harboring V82I/I85V mutation in protease encoding region infected in human […] cells to EC50 for HIV1 NL4-3 infected in human MT4 cells; format: functional
[19] = tested on: Human immunodeficiency virus 1; experiment: Ratio of EC50 for HIV1 NL4-3 harboring D30N mutation in protease encoding region infected in human […] cells to EC50 for HIV1 NL4-3 infected in human MT4 cells; format: functional
[20] = tested on: Human immunodeficiency virus 1; experiment: Ratio of EC50 for indinavir to compound against HIV1 NL4-3 harboring I84V mutation in protease encoding region infected in human […] cells; format: functional

SMILES | Ratio EC50 [1] | Ratio EC50 [2] | Ratio EC50 [3] | Ratio EC50 [4] | EC50 [5] | EC50 [6] | Ratio EC50 [7] | EC50 [8] | EC50 [9] | EC50 [10] | Ratio EC50 [11] | Ratio EC50 [12] | Ratio EC50 [13] | EC50 [14] | EC50 [15] | EC50 [16] | Ratio EC50 [17] | Ratio EC50 [18] | Ratio EC50 [19] | Ratio EC50 [20]
CC(C)(C)NC(=O)[C@@H]1C[C@@H]2CCCC[C@@H]2CN1C[C@@H](O)[C@H](Cc1ccccc1)NC(=O)[C@H](CC(N)=O)NC(=O)c1ccc2ccccc2n1 | 1 | 36 | 2 | 11 | 22 nM | 28 nM | 30 | 320 nM | 16 nM | 4 nM | 4 | 30 | 4 | 100 nM | 14 nM | – | – | – | – | –
CC(C)CN(C[C@@H](O)[C@H](Cc1ccccc1)NC(=O)O[C@H]1CCOC1)S(=O)(=O)c1ccc(N)cc1 | 8 | 26 | >36 | 6 | 260 nM | 78 nM | 16 | 660 nM | > 1000 nM | 15 nM | 9 | 14 | 6 | 160 nM | 33 nM | – | – | – | – | –
COc1ccc(S(=O)(=O)N(C[C@@H]2CCC(=O)N2)C[C@@H](O)[C@H](Cc2ccccc2)NC(=O)O[C@@H]2C[C@@H]3CCO[C@@H]3C2)cc1 | >43 | 2 | 2 | 1 | 47 nM | 36 nM | 2 | 43 nM | 37 nM | 26 nM | 1 | 1 | 1 | 14 nM | 28 nM | 15 nM | 4.2 | 1.5 | 0.9 | 2.2
CC(C)(C)NC(=O)[C@@H]1CN(Cc2cccnc2)CCN1C[C@@H](O)C[C@@H](Cc1ccccc1)C(=O)N[C@H]1c2ccccc2C[C@H]1O.O | 3 | >48 | 16 | >48 | > 1000 nM | 270 nM | >48 | > 1000 nM | 220 nM | 19 nM | >48 | >48 | 24 | > 1000 nM | 44 nM | – | – | – | – | –
Cc1c(O)cccc1C(=O)N[C@@H](CSc1ccccc1)[C@H](O)CN1C[C@H]2CCCC[C@H]2C[C@H]1C(=O)NC(C)(C)C | 1 | >63 | 10 | 21 | 650 nM | > 1000 nM | >63 | > 1000 nM | 170 nM | 23 nM | 23 | >63 | 12 | 330 nM | 23 nM | – | – | – | – | –
